Measurements: ChEMBL document CHEMBL2203111, “An Hsp90 modulator that exhibits a unique mechanistic profile” (Bioorg Med Chem Lett, 2012)
Active and inactive are the calls of the source. The rule behind the calls is not given here. *1 amine or outer side, *2 acyl side, *3 side chain or, on linkers, in order; H or OH if unused. Where a SMILES comes first, the peptide text is derived from it. [ ]: non-standard residue; d: D form. X1 = O=C([C@H](N[*:1])[C@H](OCc1ccccc1)c1ccccc1)[*:2]; NMeV = CN[C@H](C(=O)O)C(C)C

Tests used:
[1] = Inhibition of binding of recombinant HSP90 to his-tagged Akt up to 10 uM by Western blotting analysis
HCT-116 [2] = experiment: Induction of apoptosis in human HCT116 cells assessed as PARP cleavage at 50 uM after 24 hrs by Western blotting analysis; type: functional
In short: (§1)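 HCT116 cells treated 24 hrs with compound at 0–50 µM; cell lysates analyzed by Western blot for full-length PARP (~113 kDa) and cleaved fragments, full-length PARP quantified relative to untreated cells.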

[3] = molecular target: T1, Heat shock protein HSP90 (Homo sapiens) (UniProt P07900+P08238); experiment: Binding affinity to HSP90 in human HCT116 cells assessed as increase in staining intensity in cytosol at 5 uM after 72 hrs by immunofluorescence staining analysis; type: cell-based; details: HCT-116
In short: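 HCT116 colon cancer cells treated 72 hours (DMSO as vehicle control, 17-AAG as reference Hsp90 inhibitor); Hsp90 visualized by immunofluorescence with a polyclonal anti-Hsp90 antibody, cytosolic staining intensity compared with DMSO-treated cells.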

HCT-116 [4] = experiment: Induction of apoptosis in human HCT116 cells assessed as PARP cleavage after 24 hrs by Western blotting analysis; type: functional, cell-based; in short: as §1
[5] = Competitive binding affinity to N-middle domain of HSP90 expressed in BL21(DE)3 Escherichia coli cells after 1 hr by immunoblotting analysis in the presence of 2-chlorobenzyl 4-((2R,5S,8S,11S,14R)-11,14-dibenzyl-8-isobutyl-5-isopropyl-13-methyl-3,6,9,12,15-pentaoxo-1,4,7,10,13-pentaazacyclopentadecan-2-yl)butylcarbamate
[6] = Inhibition of binding of recombinant HSP90 to his-tagged HER2 up to 10 uM by Western blotting analysis
Myosin-9 (Homo sapiens) = Myosin-9 (Homo sapiens) (UniProt P35579); experiment: Binding affinity to myosin-9 in human HCT116 cell lysates at 0.6 uM after 1 hr using coomassie blue staining by SDS-PAGE based pull down assay; details: HCT-116
In short: (§2)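 Biotinylated probe incubated with HCT116 cell lysate; neutravidin-agarose beads added to capture probe with bound proteins, beads washed ten times, proteins eluted in sample buffer and resolved by gel/Western blot. Controls: PEGylated biotin linker alone and DMSO.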

[7] = molecular target: T1, Heat shock protein HSP90 (Homo sapiens); experiment: Binding affinity to HSP90 in human HCT116 cell lysates at 0.6 uM after 1 hr using coomassie blue staining by SDS-PAGE based pull down assay; type: protein assay; details: HCT-116; in short: as §2
[8] = molecular target: Glyceraldehyde-3-phosphate dehydrogenase (Homo sapiens) (UniProt P04406); experiment: Binding affinity to glyceraldehyde-3-phosphate dehydrogenase in human HCT116 cell lysates at 0.6 uM after 1 hr using coomassie blue staining by SDS-PAGE based pull down assay; details: HCT-116; in short: as §2
[9] = molecular target: T1, Heat shock protein HSP90 (Homo sapiens); experiment: Binding affinity to HSP90 in human HCT116 cell lysates at 0.6 uM after 1 hr by Western blot based pull down assay; type: protein assay; details: HCT-116; in short: as §2
[10] = Binding affinity to N-middle domain of HSP90 expressed in BL21(DE)3 Escherichia coli cells at 5 uM after 2 hrs by Western blotting method based pull down assay
HCT-116 [11] = experiment: Binding affinity to actin in human HCT116 cell lysates at 0.6 uM after 1 hr using coomassie blue staining by SDS-PAGE based pull down assay; type: cell-free; in short: as §2
HCT-116 [12] = experiment: Binding affinity to beta tubulin in human HCT116 cell lysates at 0.6 uM after 1 hr using coomassie blue staining by SDS-PAGE based pull down assay; type: cell-free; in short: as §2

Sequence of Myosin-9 (Homo sapiens) (P35579 whole entry): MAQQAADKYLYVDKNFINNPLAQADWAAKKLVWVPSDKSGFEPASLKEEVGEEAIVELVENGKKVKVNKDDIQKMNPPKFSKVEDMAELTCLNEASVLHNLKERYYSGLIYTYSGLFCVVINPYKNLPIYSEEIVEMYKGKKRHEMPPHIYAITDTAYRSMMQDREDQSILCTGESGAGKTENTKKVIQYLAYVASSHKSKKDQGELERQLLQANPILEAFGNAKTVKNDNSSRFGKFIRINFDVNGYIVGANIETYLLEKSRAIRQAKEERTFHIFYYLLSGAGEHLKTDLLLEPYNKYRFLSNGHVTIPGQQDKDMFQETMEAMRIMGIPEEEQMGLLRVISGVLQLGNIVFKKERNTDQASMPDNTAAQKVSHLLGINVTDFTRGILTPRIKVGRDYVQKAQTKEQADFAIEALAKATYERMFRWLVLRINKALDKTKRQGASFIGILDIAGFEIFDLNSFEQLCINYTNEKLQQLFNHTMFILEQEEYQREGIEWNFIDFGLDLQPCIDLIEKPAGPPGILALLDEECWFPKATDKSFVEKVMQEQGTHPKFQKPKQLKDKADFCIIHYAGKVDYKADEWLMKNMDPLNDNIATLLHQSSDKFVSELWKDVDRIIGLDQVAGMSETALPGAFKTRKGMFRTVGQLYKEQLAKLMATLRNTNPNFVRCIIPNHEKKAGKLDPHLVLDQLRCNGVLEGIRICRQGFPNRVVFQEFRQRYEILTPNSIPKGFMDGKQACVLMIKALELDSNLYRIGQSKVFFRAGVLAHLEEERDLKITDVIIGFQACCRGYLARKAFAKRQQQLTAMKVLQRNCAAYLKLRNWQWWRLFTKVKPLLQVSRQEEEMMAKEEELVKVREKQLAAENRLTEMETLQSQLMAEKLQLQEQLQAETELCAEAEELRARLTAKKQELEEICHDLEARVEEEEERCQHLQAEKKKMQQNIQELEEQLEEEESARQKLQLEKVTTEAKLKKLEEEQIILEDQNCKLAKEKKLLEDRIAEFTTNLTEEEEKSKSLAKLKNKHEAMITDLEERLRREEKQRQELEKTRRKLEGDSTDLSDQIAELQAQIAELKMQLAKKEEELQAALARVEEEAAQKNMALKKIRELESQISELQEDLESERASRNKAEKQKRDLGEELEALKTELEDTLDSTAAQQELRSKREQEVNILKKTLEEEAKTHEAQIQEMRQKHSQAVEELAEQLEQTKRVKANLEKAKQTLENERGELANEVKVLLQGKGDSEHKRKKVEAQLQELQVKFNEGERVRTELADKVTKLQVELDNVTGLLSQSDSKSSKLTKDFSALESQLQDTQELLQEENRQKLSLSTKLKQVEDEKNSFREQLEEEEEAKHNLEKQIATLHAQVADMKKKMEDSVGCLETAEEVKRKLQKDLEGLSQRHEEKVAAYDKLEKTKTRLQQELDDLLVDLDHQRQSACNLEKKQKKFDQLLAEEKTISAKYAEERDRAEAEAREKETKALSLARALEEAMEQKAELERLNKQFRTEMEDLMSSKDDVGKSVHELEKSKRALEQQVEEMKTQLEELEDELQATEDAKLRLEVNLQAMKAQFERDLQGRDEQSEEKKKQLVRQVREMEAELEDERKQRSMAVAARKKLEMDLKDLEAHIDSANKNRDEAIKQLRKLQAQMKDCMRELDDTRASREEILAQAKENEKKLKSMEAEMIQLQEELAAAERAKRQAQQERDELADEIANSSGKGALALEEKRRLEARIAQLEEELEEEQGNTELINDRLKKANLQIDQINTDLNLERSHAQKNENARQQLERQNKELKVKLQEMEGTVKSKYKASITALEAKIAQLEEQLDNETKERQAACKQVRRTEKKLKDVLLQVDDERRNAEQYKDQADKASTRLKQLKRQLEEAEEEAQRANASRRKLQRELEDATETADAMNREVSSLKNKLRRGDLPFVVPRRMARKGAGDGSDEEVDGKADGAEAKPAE
Sequence of Glyceraldehyde-3-phosphate dehydrogenase (Homo sapiens) (P04406 2-335 limits assumed): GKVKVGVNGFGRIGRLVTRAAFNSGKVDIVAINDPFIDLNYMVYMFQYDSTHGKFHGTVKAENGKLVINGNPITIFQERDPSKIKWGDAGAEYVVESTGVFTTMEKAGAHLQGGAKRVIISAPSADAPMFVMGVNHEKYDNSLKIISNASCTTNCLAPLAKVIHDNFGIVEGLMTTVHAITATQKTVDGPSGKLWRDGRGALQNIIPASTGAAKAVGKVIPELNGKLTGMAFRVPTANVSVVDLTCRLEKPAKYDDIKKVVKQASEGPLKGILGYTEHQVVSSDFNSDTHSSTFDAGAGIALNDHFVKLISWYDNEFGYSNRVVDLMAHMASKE

## CC(C)C[C@@H]1NC(=O)[C@H](C(C)C)NC(=O)[C@@H](CCCCNC(=O)OCc2ccccc2Cl)NC(=O)[C@@H](Cc2ccccc2)N(C)C(=O)[C@H](Cc2ccccc2)NC1=O
[1]
  inhibition: inactive
HCT-116 [2]
  Activity: 48%
[3]
  Activity: Active
HCT-116 [4]
  Activity: Dose-dependent effect
[5]
  IC50: 6.2 µM
[6]
  inhibition: inactive

## CC(C)C[C@@H]1NC(=O)[C@H](CCCCNC(=O)CCOCCOCCOCCOCCNC(=O)CCCC[C@@H]2SC[C@@H]3NC(=O)N[C@@H]32)NC(=O)[C@@H](CCCCNC(=O)OCc2ccccc2Cl)NC(=O)[C@@H](Cc2ccccc2)N(C)C(=O)[C@H](Cc2ccccc2)NC1=O
Myosin-9 (Homo sapiens)
  Activity: Active
[7]
  Activity: Active
[8]
  Activity: Active
[9]
  Activity: Active
[10]
  Activity: Active
HCT-116 [11]
  Activity: Active
HCT-116 [12]
  Activity: Active

## CC(C)C[C@@H]1NC(=O)[C@H](C(C)C)N(C)C(=O)[C@@H](CC(C)C)NC(=O)[C@@H](Cc2ccccc2)NC(=O)[C@@H]([C@H](OCc2ccccc2)c2ccccc2)NC1=O (cyclo(L[X1][dF][dL][NMeV]))
[3]
  Activity: Active
[5]
  IC50: 1.9 µM

## CC(C)[C@@H]1NC(=O)[C@@H](CCCCNC(=O)OCc2ccccc2Cl)NC(=O)[C@@H](Cc2ccccc2)N(C)C(=O)[C@H](Cc2ccccc2)NC(=O)[C@H](CCCCNC(=O)CCOCCOCCOCCOCCNC(=O)CCCC[C@@H]2SC[C@@H]3NC(=O)N[C@@H]32)NC1=O
Myosin-9 (Homo sapiens)
  Activity: inactive
[7]
  Activity: inactive
[8]
  Activity: inactive
[9]
  Activity: inactive
HCT-116 [11]
  Activity: inactive
HCT-116 [12]
  Activity: inactive
